Mot1-301 SUMO: blocks SUMOylation pathway, rescuing yeast Mot1-301 growth. S. cerevisiae Mot1-301 growth rescue, ATP luminescence, 38.5C; percent above DMSO median, 100 means doubled. growth rescue, % at 18.8 µM. 320,000 tested, 1% active. AID 2716;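 active = every valid replicate shows activation above 250% relative to neutral control wells; inactive = the rest, any valid replicate at or below 250%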;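 note: OY570 slx delta 5 strain wells were the positive control but not used for scaling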
PglD DTNB: PglD (C. jejuni) enzyme inhibition; purified PglD enzyme, DTNB colorimetric CoA detection; inhibition, % at 12.5 µM; 360,000 tested, 0.098% active; in the data active = inhibition above about 16%, passing the limit was not always enough
Cneo AK release: Cryptococcus neoformans lysis via adenylate kinase release | lysis activity, % at 15 µM | 360,000 tested, 0.2% active | C. neoformans lysis, adenylate kinase release luminescence, 4 h; normalised: neutral wells 0, clomiphene wells 100 | AID 651654;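 active = mean lysis activity across replicates of at least 80%, whatever share of replicates individually reach that level; inactive = mean lysis activity below 80%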
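Material: C. neoformans cells | Amount: Yeast cell density of 5 × 10^6 cells/mL | Medium: Fresh YPD growth medium | Dosing: Single dose | Times: Static 4 h at 37 °C with compound, 1 h detection | Detection: AK luminescence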
rRNA inh HTS: inhibits bacterial ribosomal RNA function over humanized ribosomes; E. coli WT GFP vs humanized-ribosome RFP mutants, fluorescence, 24 h; stronger effect = lower value; DMSO median 0, no signal -100; GFP signal change (wild-type ribosome), % (test concentration not listed); 350,000 tested, 1.6% active;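 active = significant combined selectivity score with lowered wild-type GFP, culture density cut under 30%, mutant RFP and density less affected; inactive = any of these conditions unmet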
CR mimetic SO: caloric restriction mimetics inhibiting age-related superoxide in yeast | S. cerevisiae aged cells, superoxide DHE fluorescence; stronger effect = lower value | superoxide response (% of plate mean), % at 10 µM | 330,000 tested, 0.18% active;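 active = superoxide response under a set limit, about three screen SD below normal, cut at about 65% in these data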;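 note: yeast aged for seven days with compound at 30 °C before DHE staining; 100% = average MFI of all compound-treated wells on the plate with controls excluded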
* hit, by the source's call; . = no result shown; ! = not confirmed by another sample. Only some compounds are listed: those with a hit (about 2.2% of all), similar ones and a draw of the others.

SMILES	Mot1-301 SUMO	PglD DTNB	Cneo AK release	rRNA inh HTS	CR mimetic SO
COc1ccc(CCNC(=O)C2CCN(C(=O)c3ccc([N+](=O)[O-])cc3)CC2)cc1	314.1*	.	.	3.4	101.7
CC(=O)N1[C@H](CNC(=O)CN2CCOCC2)[C@H](c2ccccc2)[C@@H]1CO	.	1.3	-1.0	4.9	.
Cc1cc(Oc2ccc(Cl)cc2)nc(-c2ccccn2)n1	212.3	-2.2	52.0	-32.7*	100.1
CN(C)c1cccc(C(=O)Nc2ccc3nc4n(c(=O)c3c2)CCCCC4)c1	-2.7	1.2	-2.1	-25.6*	90.6
O=C(C[C@H]1CC[C@H]2[C@@H](COC[C@@H](O)CN2Cc2ccccc2F)O1)N[C@@H]1CCN(Cc2ccccc2)C1	.	-3.8	-4.9	-5.0	.
Cc1ccccc1S(=O)(=O)N1CCCCN2[C@@H](CO)[C@@H](c3ccc(-c4ccccc4)cc3)[C@@H]2C1	.	2.3	-1.9	.	.
CCCN(CCC)CCCNc1ccc(C(=O)Nc2cccc(OC)c2)cc1[N+](=O)[O-]	203.5	-2.6	1.4	-10.2	113.5
O=C(CSc1nnc2ccccn12)NNC(=O)c1ccccc1	6.1	.	.	14.3	101.7
COc1ccc(S(=O)(=O)Nc2ccc3c(c2)C(=O)N([C@H](C)CO)C[C@H](C)[C@H](CN(C)S(=O)(=O)c2cn(C)cn2)OCCCC[C@H](C)O3)cc1	.	0.1	-2.8	-4.5	.
O=C(C[C@H]1CC[C@H]2[C@@H](COC[C@@H](O)CN2C(=O)c2ccccc2F)O1)N1CCOCC1	.	2.5	1.2	-1.9	.
O=C(COC(=O)c1ccc(O)cc1)NC(=O)NCc1ccccc1	-1.8	2.8	-0.4	0.0	88.8
COCC(=O)Nc1ccc2c(c1)C(=O)N(C)C[C@H](OC)[C@H](C)CN(Cc1ccccc1OC)[C@@H](C)CO2	.	-7.5	-5.6	0.1	.
O=C(NCc1ccc(S(=O)(=O)NC2CCCCC2)s1)c1ccccc1	2.7	.	.	-9.4	103.3
O=C(C[C@H]1C=C[C@H](NC(=O)c2ccccc2)[C@@H](CO)O1)NCc1ccncn1	.	-1.5	-2.0	1.1	.
O=C(NCc1ccc(S(=O)(=O)Nc2ccccc2Cl)s1)c1ccccc1	-6.4	8.6	0.3	-31.9*	76.0
CN(C)c1ccc(C=C2C(=O)OC(C)(C(C)(C)C)OC2=O)cc1 (stereo not given)	311.3*	.	-12.6	.	83.9
CC(C)NC(=O)Nc1cccc2c1O[C@@H](CN(C)S(C)(=O)=O)[C@H](C)CN(C)C2=O	.	.	.	-0.4	.
COc1cccc(-c2cnc3c(c2)C(=O)N([C@H](C)CO)C[C@@H](C)[C@@H](CN(C)C(=O)Nc2c(C)noc2C)O3)c1	.	6.3	0.9	2.4	.
COc1ccc2c3c(n(C)c2c1)[C@@H](CO)N(Cc1ccccn1)CC31CN(C(=O)NC(C)C)C1	.	.	.	-0.3	.
COc1ccc(CN(C)C[C@H]2Oc3c(NS(=O)(=O)c4ccc(F)cc4)cccc3C(=O)N([C@H](C)CO)C[C@H]2C)cc1	.	3.3	-0.7	-0.6	.
COCCOC(=O)N1C(=O)[C@@]2(c3cc(C#CCCO)ccc31)[C@H](c1ccccc1OCCO)N1[C@H](c3ccccc3)[C@H](c3ccccc3)OC(=O)[C@H]1[C@@H]2C(=O)N1CCN(c2ncccn2)CC1	.	-16.6	47.1	.	.
COCC(=O)N(C)C[C@H]1Oc2ncc(-c3ccccc3C)cc2C(=O)N([C@H](C)CO)C[C@@H]1C	.	-1.0	-9.5	.	.
Cc1ccc(C)c(NC2=C(Cl)C(=O)OC2OC(=O)c2ccco2)c1 (stereo not given)	13.6	-6.8	-2.1	-27.5*	88.2
COc1cc(C(=O)Nc2nnc(S(=O)(=O)N3CCCCCC3)s2)cc(OC)c1OC	-4.3	-0.3	0.0	-30.6*	126.8
CCC(CC)C(=O)Nc1nnc(SCC(=O)NC(C)(C)C)s1	923.6*	2.6	0.2	11.8	92.9
Cc1ccc(-c2cc(-c3n[nH]c(=S)o3)c3ccccc3n2)cc1	13.2	.	.	-18.4*	120.7
CCCNc1nc2c(c(=O)[nH]c(=O)n2C)n1CCOc1ccccc1	264.7	4.3	3.4	22.9	102.9
O=C(Nc1cccc(Cl)c1)N[C@@H]1CC[C@H](CCNC(=O)C2CC2)O[C@@H]1CO	.	-1.7	-3.5	-2.3	.
CCCC(=O)Nc1ccc2c(c1)C(=O)N(C)C[C@H](OC)[C@@H](C)CN(Cc1cncnc1)[C@H](C)CO2	.	0.0	-1.3	3.3	.
O=C(C[C@@H]1CC[C@H](NC(=O)Cc2ccccn2)[C@@H](CO)O1)NCCc1ccccc1	.	-0.7	95.2*	1.4	.

Screens as filed in PubChem.
